In brackets after ≈: the same amount, converted by molar mass. Activity calls are given as the source filed them. The calls are words filed in the database; no cut-off is given here. Bounds are passed on as bounds.

The MIC is the lowest concentration that inhibits growth of the organism. Lower therefore signals a more susceptible organism. By solubility is commonly meant how much of the substance goes into solution per volume. Low readings indicate a poorly soluble substance, high ones a readily soluble substance.

The test system of series [1] is Escherichia coli. The experiment in a line: Potency index, ratio of norfloxacin MIC to compound MIC for antibacterial activity against Escherichia coli DH52. In kind it is functional.
For series [2], the system named is Staphylococcus aureus. Kind of series: Antibacterial activity against Staphylococcus aureus ATCC 25923 after 18 to 24 hrs by CLSI two fold serial dilution method. Type of series: functional.
Series [3] concerns Staphylococcus aureus. The experiment in a line: Antibacterial activity against methicillin-resistant Staphylococcus aureus N315 after 18 to 24 hrs by CLSI two fold serial dilution method. In kind it is functional.
The test system of a further series is Bacillus subtilis. The experiment in a line: Antibacterial activity against Bacillus subtilis ATCC 21216 after 18 to 24 hrs by CLSI two fold serial dilution method. In kind it is functional.
Series [4] concerns Micrococcus luteus. Kind of series: Antibacterial activity against Micrococcus luteus ATCC 4698 after 18 to 24 hrs by CLSI two fold serial dilution method. Type of series: functional.
The next series deals with Enterococcus faecalis. Kind of series: Antibacterial activity against drug-resistant Enterococcus faecalis after 18 to 24 hrs by CLSI two fold serial dilution method. Type of series: functional.
For series [5], the system named is Escherichia coli. The experiment in a line: Antibacterial activity against Escherichia coli DH52 after 18 to 24 hrs by CLSI two fold serial dilution method. In kind it is functional.
Series [6] has as its system Escherichia coli. Kind of series: Antibacterial activity against drug-resistant Escherichia coli after 18 to 24 hrs by CLSI two fold serial dilution method. In kind it is functional.
Series [7] deals with Pseudomonas aeruginosa. Kind of series: Antibacterial activity against Pseudomonas aeruginosa ATCC 27853 after 18 to 24 hrs by CLSI two fold serial dilution method. In kind it is functional.
Series [8] concerns Pseudomonas aeruginosa. The experiment in a line: Antibacterial activity against drug-resistant Pseudomonas aeruginosa after 18 to 24 hrs by CLSI two fold serial dilution method. Type of series: functional.
The test system of a further series is Klebsiella pneumoniae. The experiment in a line: Antibacterial activity against drug-resistant Klebsiella pneumoniae after 18 to 24 hrs by CLSI two fold serial dilution method. In kind it is functional.
Series [9] concerns Acinetobacter baumannii. The experiment in a line: Antibacterial activity against drug-resistant Acinetobacter baumannii after 18 to 24 hrs by CLSI two fold serial dilution method. In kind it is functional.
For series [10], the system named is Candida albicans. Kind of series: Antifungal activity against Candida albicans ATCC 76615 by CLSI two fold serial dilution method. In kind it is functional.
Another series has as its system Cyberlindnera jadinii. The experiment in a line: Antifungal activity against Candida utilis ATCC 9950 by CLSI two fold serial dilution method. Type of series: functional. Particulars: Williopsis jadinii.
The test system of a further series is Pichia norvegensis. Kind of series: Antifungal activity against Candida mycoderma ATCC 96918 by CLSI two fold serial dilution method. In kind it is functional.
Another series concerns Aspergillus flavus. The experiment in a line: Antifungal activity against Aspergillus flavus ATCC 204304 by CLSI two fold serial dilution method. In kind it is functional.
Another series has as its system Saccharomyces cerevisiae. Kind of series: Antifungal activity against Saccharomyces cerevisiae ATCC 9763 by CLSI two fold serial dilution method. In kind it is functional.
For a further series, the system named is Candida parapsilosis. Kind of series: Antifungal activity against Candida parapsilosis ATCC 22019 by CLSI two fold serial dilution method. In kind it is functional. The settings on record: Lodderomyces parapsilosis.
Series [11] deals with Candida albicans. Kind of series: Antifungal activity against drug-resistant Candida albicans by CLSI two fold serial dilution method. In kind it is functional.
A further series deals with Candida tropicalis. The experiment in a line: Antifungal activity against drug-resistant Candida tropicalis by CLSI two fold serial dilution method. Type of series: functional.
The subject of a further series is Aspergillus fumigatus. The experiment in a line: Antifungal activity against drug-resistant Aspergillus fumigatus by CLSI two fold serial dilution method. In kind it is functional.
Series [12] can be described thus: Aqueous solubility of the compound in phosphate buffer at pH 7.4 after 3 hrs by UV detection assay. In kind it is physicochemical. Summed up: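 Water solubility measured at physiological pH, with berberine as the control.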
Series [13] can be described thus: Cytotoxicity against human LO2 cells assessed as cell viability at 1.5625 to 100 ug/ml after 48 hrs by MTT assay relative to control. Type of series: cell-based, L02. The settings on record: read-out: Activity. The method in brief: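 Human hepatocyte LO2 cells exposed to compound across a concentration range for 48 h; viability read by colorimetric MTT assay; standard deviation from three independent experiments.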
Background: Tetrazolium dyes change colour on reduction, which living cells bring about.

Series [14] relates to Acinetobacter baumannii. The experiment in a line: Bactericidal activity against drug-resistant Acinetobacter baumannii assessed as reduction in number of viable bacterial load at 8 nmol/ml with in 2 hrs by time kill assay. Type of series: functional.
Series [15] has as its system Acinetobacter baumannii. The experiment in a line: Antibacterial activity against drug-resistant Acinetobacter baumannii at 0.7 ug/ml measured 12 hrs post 10 serial passages. Type of series: functional, organism-based.
Series [16] relates to Acinetobacter baumannii. Kind of series: Induction of membrane permeabilization in drug-resistant Acinetobacter baumannii at 0.024 umol/ml incubated for 1 hr measured up to 120 mins by propidium iodide staining-based fluorescence spectra analysis. Type of series: functional, organism-based.
For series [17], the system named is Micrococcus luteus. Kind of series: Potency index, ratio of berberine MIC to compound MIC for antibacterial activity against Micrococcus luteus ATCC 4698. Type of series: functional.

For the compound `CCCCCCCCCCOc1c(OC)cc(/C=N/NC(N)=S)c2c1CN1CCc3cc4c(cc3C1C2)OCO4` (stereo not given), in the series with Escherichia coli [1], the Ratio turned out to be 53. The MIC with Staphylococcus aureus [2] turned out to be 30 µM (≈ 17 µg/mL); with Staphylococcus aureus [3], 30 µM (≈ 17 µg/mL); against Bacillus subtilis, 230 µM (≈ 130 µg/mL); with Micrococcus luteus [4], 230 µM (≈ 130 µg/mL); with Enterococcus faecalis it was 30 µM (≈ 17 µg/mL); in the series on Escherichia coli [5], 30 µM (≈ 17 µg/mL). Besides, the MIC against Escherichia coli [6] stood at 30 µM (≈ 17 µg/mL); in the series with Pseudomonas aeruginosa [7], 230 µM (≈ 130 µg/mL); against Pseudomonas aeruginosa [8], 230 µM (≈ 130 µg/mL); against Klebsiella pneumoniae it was 230 µM (≈ 130 µg/mL); in the series on Acinetobacter baumannii [9], 10 µM (≈ 5.67 µg/mL); with Candida albicans [10] it was 60 µM (≈ 34 µg/mL). The MIC against Cyberlindnera jadinii was determined as 450 µM (≈ 255 µg/mL); in the series with Pichia norvegensis, 230 µM (≈ 130 µg/mL); in the series on Aspergillus flavus, 450 µM (≈ 255 µg/mL); against Saccharomyces cerevisiae, 230 µM (≈ 130 µg/mL); with Candida parapsilosis, 110 µM (≈ 62.3 µg/mL); in the series on Candida albicans [11], 60 µM (≈ 34 µg/mL). Besides, the minimum inhibitory concentration (MIC) in the series on Candida tropicalis amounted to 30 µM (≈ 17 µg/mL); against Aspergillus fumigatus, 7 µM (≈ 3.97 µg/mL).
Consider `CCCCCCOc1c(OC)cc(/C=N/NC(N)=S)c2c1CN1CCc3cc4c(cc3C1C2)OCO4` (stereo not given), for which the Ratio with Escherichia coli [1] turned out to be 53. In addition, the MIC in the series with Staphylococcus aureus [2] amounted to 130 µM (≈ 66.4 µg/mL); in the series on Staphylococcus aureus [3] it was 130 µM (≈ 66.4 µg/mL); in the series on Bacillus subtilis, 130 µM (≈ 66.4 µg/mL); in the series with Micrococcus luteus [4] it was 250 µM (≈ 128 µg/mL); against Enterococcus faecalis it was 30 µM (≈ 15.3 µg/mL); against Escherichia coli [5] it was 30 µM (≈ 15.3 µg/mL). Moreover, the MIC against Escherichia coli [6] was found to be 30 µM (≈ 15.3 µg/mL); against Pseudomonas aeruginosa [7], 60 µM (≈ 30.6 µg/mL); in the series with Pseudomonas aeruginosa [8] it was 60 µM (≈ 30.6 µg/mL); in the series with Klebsiella pneumoniae it was 130 µM (≈ 66.4 µg/mL); against Acinetobacter baumannii [9] it was 60 µM (≈ 30.6 µg/mL); against Candida albicans [10] it was 60 µM (≈ 30.6 µg/mL). In addition, the MIC with Cyberlindnera jadinii was found to be 250 µM (≈ 128 µg/mL); with Pichia norvegensis it was 250 µM (≈ 128 µg/mL); with Aspergillus flavus, 250 µM (≈ 128 µg/mL); in the series on Saccharomyces cerevisiae, 500 µM (≈ 255 µg/mL); in the series on Candida parapsilosis, 60 µM (≈ 30.6 µg/mL); in the series with Candida albicans [11] it was 60 µM (≈ 30.6 µg/mL). Also, the MIC in the series on Candida tropicalis was found to be 60 µM (≈ 30.6 µg/mL); in the series on Aspergillus fumigatus, 130 µM (≈ 66.4 µg/mL).
For `COc1cc(/C=N/Nc2nccs2)c2c(c1OCc1ccc(Cl)cc1Cl)CN1CCc3cc4c(cc3C1C2)OCO4` (stereo not given), the minimum inhibitory concentration (MIC) against Staphylococcus aureus [2] was 110 µM (≈ 67 µg/mL); with Bacillus subtilis, 210 µM (≈ 128 µg/mL); in the series on Micrococcus luteus [4], 110 µM (≈ 67 µg/mL); in the series with Escherichia coli [5] it was 840 µM (≈ 512 µg/mL); in the series on Pseudomonas aeruginosa [7], 210 µM (≈ 128 µg/mL); against Candida albicans [10] it was 420 µM (≈ 256 µg/mL). Besides, the MIC with Cyberlindnera jadinii stood at 210 µM (≈ 128 µg/mL); against Pichia norvegensis, 420 µM (≈ 256 µg/mL); against Aspergillus flavus, 420 µM (≈ 256 µg/mL); in the series on Saccharomyces cerevisiae, 840 µM (≈ 512 µg/mL); in the series with Candida parapsilosis, 7 µM (≈ 4.27 µg/mL). Moreover, in series [12], the solubility at 3 h worked out at 1900 µg/mL (≈ 3.12 mM). Besides, the viability at 48 h in series [13] was greater than 80.5%. In the series with Acinetobacter baumannii [14], the Activity is reported as greater than 3 deltalog10CFU/ml. The result in the series on Acinetobacter baumannii [15] and in the series with Acinetobacter baumannii [16] was Active.
`COc1cc(/C=N/Nc2nccs2)c2c(c1OCc1ccc([N+](=O)[O-])cc1)CN1CCc3cc4c(cc3C1C2)OCO4` (stereo not given): the MIC was 110 µM (≈ 64.4 µg/mL) in the series with Staphylococcus aureus [2]; 110 µM (≈ 64.4 µg/mL) with Bacillus subtilis; 220 µM (≈ 129 µg/mL) in the series with Micrococcus luteus [4]; 440 µM (≈ 258 µg/mL) with Escherichia coli [5]; 50 µM (≈ 29.3 µg/mL) with Pseudomonas aeruginosa [7]; 220 µM (≈ 129 µg/mL) in the series with Candida albicans [10]. Besides, the MIC against Cyberlindnera jadinii stood at 440 µM (≈ 258 µg/mL); in the series on Pichia norvegensis, 220 µM (≈ 129 µg/mL); in the series on Aspergillus flavus it was 870 µM (≈ 510 µg/mL); with Saccharomyces cerevisiae it was 440 µM (≈ 258 µg/mL); with Candida parapsilosis, 7 µM (≈ 4.1 µg/mL). In addition, in [12], the solubility at 3 h is 374 to 3190 µg/mL (≈ 0.639 to 5.45 mM).
`COc1cc(/C=N/Nc2nccs2)c2c(c1OCCO)CN1CCc3cc4c(cc3C1C2)OCO4` (stereo not given): the MIC was found to be 130 µM (≈ 64.3 µg/mL) against Staphylococcus aureus [2]; 260 µM (≈ 129 µg/mL) against Bacillus subtilis; 260 µM (≈ 129 µg/mL) against Micrococcus luteus [4]; 130 µM (≈ 64.3 µg/mL) in the series on Escherichia coli [5]; 130 µM (≈ 64.3 µg/mL) in the series with Pseudomonas aeruginosa [7]; 260 µM (≈ 129 µg/mL) against Candida albicans [10]. Also, the minimum inhibitory concentration (MIC) against Cyberlindnera jadinii was determined as 520 µM (≈ 257 µg/mL); in the series with Pichia norvegensis it was 520 µM (≈ 257 µg/mL); against Aspergillus flavus, 1040 µM (≈ 514 µg/mL); against Saccharomyces cerevisiae, 520 µM (≈ 257 µg/mL); against Candida parapsilosis, 30 µM (≈ 14.8 µg/mL). For the same compound, the solubility at 3 h in [12] was 7020 to 10200 µg/mL (≈ 14.2 to 20.6 mM).
For the compound `COc1cc(/C=N/Nc2nccs2)c2c(c1OCc1ccc(F)cc1)CN1CCc3cc4c(cc3C1C2)OCO4` (stereo not given), the Ratio in the series with Micrococcus luteus [17] came out at 12. The MIC stood at 110 µM (≈ 61.4 µg/mL) in the series on Staphylococcus aureus [2]; 230 µM (≈ 128 µg/mL) in the series on Bacillus subtilis; 60 µM (≈ 33.5 µg/mL) against Micrococcus luteus [4]; 460 µM (≈ 257 µg/mL) against Escherichia coli [5]; 230 µM (≈ 128 µg/mL) in the series on Pseudomonas aeruginosa [7]; 230 µM (≈ 128 µg/mL) against Candida albicans [10]. Besides, the MIC against Cyberlindnera jadinii is 230 µM (≈ 128 µg/mL); against Pichia norvegensis, 120 µM (≈ 67 µg/mL); in the series with Aspergillus flavus it was 460 µM (≈ 257 µg/mL); against Saccharomyces cerevisiae, 460 µM (≈ 257 µg/mL); against Candida parapsilosis, 30 µM (≈ 16.8 µg/mL). The same compound registered a solubility at 3 h in series [12] of 374 to 3190 µg/mL (≈ 0.669 to 5.71 mM).

The values are drawn from ChEMBL document CHEMBL4145497, “Discovery of 2-aminothiazolyl berberine derivatives as effectively antibacterial agents toward clinically drug-resistant Gram-negative Acinetobacter baumanii” (Eur J Med Chem, 2018).
